# Measurements as given in PMC7509213 (iScience, 2020).
# Where two headings read alike, the source gives them in different places.
# Experiments:
# PC3 cells = assay: PC3 proliferation under hypoxia or normoxia; assay type: cell-based, human; settings: for IC50: Homo sapiens, PC-3, 48 h
# Method in brief: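 PC3 cells seeded at 5,000/well and held at 1% O2 in a humidified chamber at 37°C for 48 h (normoxia 20% O2) before 48 h exposure to test compound. A 1 μCi [3H]-thymidine pulse per well was given for 6 h, then cells were harvested onto glass-fibre filters for scintillation counting. Proliferation is relative to DMSO, mean ± SEM, n = 3, and IC50 values were derived from these curves.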
# XPB = target: T1, XPB (Homo sapiens, UniProt P19447); assay: XPB degradation in cells; assay type: cell-based; settings: 10 μM, western blot
# T1 sequence (P19447 1-782): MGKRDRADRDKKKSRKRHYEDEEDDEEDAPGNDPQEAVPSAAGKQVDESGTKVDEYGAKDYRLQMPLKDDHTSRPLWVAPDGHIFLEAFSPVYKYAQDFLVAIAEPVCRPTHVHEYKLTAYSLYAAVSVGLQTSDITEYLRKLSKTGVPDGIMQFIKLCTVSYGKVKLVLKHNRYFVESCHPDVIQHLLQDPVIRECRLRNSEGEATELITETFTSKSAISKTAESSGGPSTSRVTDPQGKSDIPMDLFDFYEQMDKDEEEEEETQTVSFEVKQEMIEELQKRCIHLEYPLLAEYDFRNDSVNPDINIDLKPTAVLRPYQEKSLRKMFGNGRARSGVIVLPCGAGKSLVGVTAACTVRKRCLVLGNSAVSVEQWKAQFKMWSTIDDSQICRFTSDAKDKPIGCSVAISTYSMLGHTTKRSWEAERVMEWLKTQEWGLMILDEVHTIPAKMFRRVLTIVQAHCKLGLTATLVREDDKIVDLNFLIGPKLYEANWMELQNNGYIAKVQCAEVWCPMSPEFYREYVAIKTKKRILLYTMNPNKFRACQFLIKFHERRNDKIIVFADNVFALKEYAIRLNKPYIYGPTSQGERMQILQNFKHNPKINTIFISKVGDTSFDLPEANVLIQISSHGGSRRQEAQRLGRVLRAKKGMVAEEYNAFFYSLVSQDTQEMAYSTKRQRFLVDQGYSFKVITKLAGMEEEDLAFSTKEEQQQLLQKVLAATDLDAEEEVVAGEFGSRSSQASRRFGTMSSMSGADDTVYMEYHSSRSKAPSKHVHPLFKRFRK
# RPB1 subunit of RNAPII [1] = assay: RPB1 degradation in HeLa cells; assay type: cell-based, human
# TFIIH = TFIIH (Homo sapiens, UniProt P19447); assay: DNA-dependent ATPase activity assay of purified TFIIH; assay type: biochemical; settings: 200 nM
# Method in brief: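 Purified TFIIH, DNA-dependent ATPase assay. It was started with TFIIH, run for 2 h, and stopped with EDTA. Mixture was spotted on PEI-cellulose TLC and developed in 0.5 M LiCl/1 M HCOOH. Released 32Pi was quantified by phosphorimaging relative to DMSO, mean ± SE, n = 3.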
# [2] = lethal case dosed with 18 mg/m^2 F60008; ref Kitzen et al., 2009; cited from earlier work
# RPB1 subunit of RNAPII [3] = assay: RPB1 degradation in PC3 cells under hypoxia; assay type: cell-based, human; settings: PC3, 10 μM, 1% O2
# RPB1 subunit of RNAPII [4] = assay: RPB1 degradation in C342T XPB knock-in cells; assay type: cell-based, human; settings: 1μM
molecule,measurement,setting,value
COc1cccc2c1C(=O)c1c(O)c3c(c(O)c1C2=O)C[C@@](O)(C(=O)CO)C[C@@H]3O[C@H]1C[C@H](N)[C@H](O)[C@H](C)O1 [doxorubicin],potency under hypoxia versus normoxia,"PC3 cells; PC3, 1% O2 vs 20% O2",decreased
CC(=O)S[C@@H]1CC2=CC(=O)CC[C@]2(C)[C@H]2CC[C@@]3(C)[C@@H](CC[C@@]34CCC(=O)O4)[C@H]12 [spironolactone],degradation of XPB,XPB,caused degradation of the majority of XPB
same,effect on RPB1 degradation induced by G-2,RPB1 subunit of RNAPII [1]; 10 μM SP combined with 1 μM G-2,rescued RPB1 from degradation
same,stability of RPB1,"RPB1 subunit of RNAPII [1]; HeLa, 10 μM",no effect
"CC(C)[C@]12O[C@H]1[C@@H]1O[C@]13[C@]1(O[C@H]1C[C@H]1C4=C(CC[C@@]13C)C(=O)OC4)[C@@H]2O [triptolide, (1S,2S,4S,5S,7R,8R,9S,11S,13S)-8-hydroxy-1-methyl-7-propan-2-yl-3,6,10,16 tetraoxaheptacyclo[11.7.0.0^2,4.0^2,9.0^5,7.0^9,11.0^14,18] icos-14(18)-en-17-one]",IC50,"PC3 cells; read-out: IC50, PC3 proliferation under hypoxia",1.5 nM
same,IC50,"PC3 cells; read-out: IC50, PC3 proliferation under normoxia",4.5 nM
same,fold enhancement of anti-proliferative effect (IC50) during hypoxia,"PC3 cells; PC3, hypoxia vs normoxia",three-fold
same,effect size during hypoxia,PC3 cells; hypoxic PC3 cells,0.71
same,ATPase activity of TFIIH,TFIIH,nearly completely inhibited
same,Maximum serum levels,[2],58.5 ng/mL
"O=C(Oc1cccc(F)c1OC(=O)c1cccc(O)c1)c1cccc(O)c1 [WZB117, 2-Fluoro-6-(m-hydroxybenzoyloxy) phenyl m-hydroxybenzoate]",effect on RNAPII degradation triggered by 3 μM G-2 and hypoxia,RPB1 subunit of RNAPII [3],antagonizes
α-amanitin,degradation of Rpb1 in C342T XPB isogenic cell line,RPB1 subunit of RNAPII [4],induced the degradation of Rpb1
